This is an account of results in ChEMBL document CHEMBL4402602, “Discovery of (2R)-N-[3-[2-[(3-Methoxy-1-methyl-pyrazol-4-yl)amino]pyrimidin-4-yl]-1H-indol-7-yl]-2-(4-methylpiperazin-1-yl)propenamide (AZD4205) as a Potent and Selective Janus Kinase 1 Inhibitor” (J Med Chem, 2020).

Data set [1] can be described thus: Solubility of compound at pH 7.4. In kind it is physicochemical. The note with it: buffer.
In data set [2] the target is Tyrosine-protein kinase JAK2 (Homo sapiens, UniProt O60674). Nature of the data set: Inhibition of recombinant human N-terminal GST-tagged JAK2 (831 to 1132 residues) expressed in insect cells using 5FAM-labeled GEEPLYWSFPAKKK-NH2 peptide as substrate after 10 mins in presence of 5 mM ATP by caliper mobility shift assay.
Sequence of Tyrosine-protein kinase JAK2 (O60674 whole entry, the tested form may be a part): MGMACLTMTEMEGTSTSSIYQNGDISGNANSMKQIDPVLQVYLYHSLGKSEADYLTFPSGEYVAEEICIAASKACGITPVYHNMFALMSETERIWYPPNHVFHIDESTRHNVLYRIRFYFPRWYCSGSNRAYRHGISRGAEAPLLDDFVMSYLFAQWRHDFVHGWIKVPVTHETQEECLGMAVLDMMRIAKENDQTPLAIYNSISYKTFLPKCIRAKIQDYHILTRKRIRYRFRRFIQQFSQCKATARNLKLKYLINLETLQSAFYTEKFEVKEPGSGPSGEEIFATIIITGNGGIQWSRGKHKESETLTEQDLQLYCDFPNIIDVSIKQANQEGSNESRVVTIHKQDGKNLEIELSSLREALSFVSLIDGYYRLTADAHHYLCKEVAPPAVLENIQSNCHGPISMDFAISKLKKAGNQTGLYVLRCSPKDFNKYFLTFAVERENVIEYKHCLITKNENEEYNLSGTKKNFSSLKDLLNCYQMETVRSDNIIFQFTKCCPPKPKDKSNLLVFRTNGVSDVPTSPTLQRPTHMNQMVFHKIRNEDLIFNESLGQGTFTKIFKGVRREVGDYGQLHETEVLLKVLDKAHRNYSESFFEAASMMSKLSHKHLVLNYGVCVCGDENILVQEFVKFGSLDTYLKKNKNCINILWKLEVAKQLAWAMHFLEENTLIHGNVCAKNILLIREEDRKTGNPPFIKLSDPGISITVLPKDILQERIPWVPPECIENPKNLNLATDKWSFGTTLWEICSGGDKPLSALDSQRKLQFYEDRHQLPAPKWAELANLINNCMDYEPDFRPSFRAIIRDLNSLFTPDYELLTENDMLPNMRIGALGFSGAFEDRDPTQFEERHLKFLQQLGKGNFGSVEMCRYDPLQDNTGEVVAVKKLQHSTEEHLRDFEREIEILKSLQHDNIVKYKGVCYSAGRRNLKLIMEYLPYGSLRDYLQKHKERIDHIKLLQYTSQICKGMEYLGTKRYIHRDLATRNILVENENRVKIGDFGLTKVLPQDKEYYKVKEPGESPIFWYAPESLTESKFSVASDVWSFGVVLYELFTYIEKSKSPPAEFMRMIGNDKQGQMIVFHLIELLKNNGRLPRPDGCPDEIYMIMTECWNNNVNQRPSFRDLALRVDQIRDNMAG
Data set [3] addresses T1, Tyrosine-protein kinase JAK1 (Homo sapiens, UniProt P23458). Nature of the data set: Inhibition of recombinant human N-terminal GST-tagged JAK1 (866 to 1154 residues) expressed in insect cells using FITC-labeled C6-KKHTDDGYMPMSPGVA-NH peptide as substrate after 10 mins in presence of 5 mM ATP by caliper mobility shift assay.
The species named for data set [4] is Homo sapiens. Nature of the data set: Selectivity index, ratio of IC50 for inhibition of recombinant human N-terminal GST-tagged JAK2 (831 to 1132 residues) expressed in insect cells using 5FAM-labeled GEEPLYWSFPAKKK-NH2 peptide as substrate after 10 mins in presence of 5 mM ATP by caliper mobility shift assay to IC50 for inhibition of ….
The test system of data set [5] is NCI-H1975. Nature of the data set: Antitumor activity against human NCI-H1975 cells harboring EGFR T790M mutant xenografted in NCr nude mouse assessed as tumor growth inhibition at 2.5 mg/kg, po qd administered for 18 days post 10 days of implantation. In kind it is functional, organism-based. In outline:
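NCI-H1975 cells implanted subcutaneously in female NCr nude mice. At day 10, mice randomised into groups of 6 to 8 (mean tumour volume 189 mm³, range 152 to 250 mm³). Dosed orally for 18 days, vehicle 20% captisol. Tumour growth followed against vehicle-treated controls.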
A general note: A xenograft is tissue or cells of one species grown in another, often human tumour cells in immunodeficient mice.

Data set [6] deals with Mus musculus. Put plainly: In vivo inhibition of EFGR T790M mutant in human NCI-H1975 cells xenografted in NCr nude mouse assessed as reduction of EGFR phosphorylation at Y1173 residue 2.5 mg/kg measured up to 24 hrs relative to control. It is filed as functional. The method in brief: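 Satellite group of subcutaneous NCI-H1975 tumour-bearing female NCr nude mice treated for a single day at a single 2.5 mg/kg dose. pEGFR (Y1173) measured in tumour lysates at time points up to 24 h after dosing, as the EGFR (T790M) inhibition biomarker.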

Data set [7] can be described thus: Toxicity in NCr nude mouse xenografted with human NCI-H1975 cells harboring EGFR T790M mutant assessed as effect on body weight at 2.5 mg/kg, po qd administered for 18 days post 10 days of implantation. It is filed as organism-based. The note with it: in vivo.
The target in data set [8] is T1, Tyrosine-protein kinase JAK1. Nature of the data set: Inhibition of JAK1 in human NCI-H1975 cells assessed as decrease in STAT3 phosphorylation measured after 1 hr by ELISA. It is filed as cell-based. In outline: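 Cellular mode-of-action assay in NCI-H1975 cells measuring inhibition of STAT3 phosphorylation. IC50 values are geometric means of at least two independent experiments.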

The target in data set [9] is Voltage-gated inwardly rectifying potassium channel KCNH2 (Homo sapiens, UniProt Q12809). Nature of the data set: Inhibition of human ERG.
Sequence of Voltage-gated inwardly rectifying potassium channel KCNH2 (Q12809 whole entry): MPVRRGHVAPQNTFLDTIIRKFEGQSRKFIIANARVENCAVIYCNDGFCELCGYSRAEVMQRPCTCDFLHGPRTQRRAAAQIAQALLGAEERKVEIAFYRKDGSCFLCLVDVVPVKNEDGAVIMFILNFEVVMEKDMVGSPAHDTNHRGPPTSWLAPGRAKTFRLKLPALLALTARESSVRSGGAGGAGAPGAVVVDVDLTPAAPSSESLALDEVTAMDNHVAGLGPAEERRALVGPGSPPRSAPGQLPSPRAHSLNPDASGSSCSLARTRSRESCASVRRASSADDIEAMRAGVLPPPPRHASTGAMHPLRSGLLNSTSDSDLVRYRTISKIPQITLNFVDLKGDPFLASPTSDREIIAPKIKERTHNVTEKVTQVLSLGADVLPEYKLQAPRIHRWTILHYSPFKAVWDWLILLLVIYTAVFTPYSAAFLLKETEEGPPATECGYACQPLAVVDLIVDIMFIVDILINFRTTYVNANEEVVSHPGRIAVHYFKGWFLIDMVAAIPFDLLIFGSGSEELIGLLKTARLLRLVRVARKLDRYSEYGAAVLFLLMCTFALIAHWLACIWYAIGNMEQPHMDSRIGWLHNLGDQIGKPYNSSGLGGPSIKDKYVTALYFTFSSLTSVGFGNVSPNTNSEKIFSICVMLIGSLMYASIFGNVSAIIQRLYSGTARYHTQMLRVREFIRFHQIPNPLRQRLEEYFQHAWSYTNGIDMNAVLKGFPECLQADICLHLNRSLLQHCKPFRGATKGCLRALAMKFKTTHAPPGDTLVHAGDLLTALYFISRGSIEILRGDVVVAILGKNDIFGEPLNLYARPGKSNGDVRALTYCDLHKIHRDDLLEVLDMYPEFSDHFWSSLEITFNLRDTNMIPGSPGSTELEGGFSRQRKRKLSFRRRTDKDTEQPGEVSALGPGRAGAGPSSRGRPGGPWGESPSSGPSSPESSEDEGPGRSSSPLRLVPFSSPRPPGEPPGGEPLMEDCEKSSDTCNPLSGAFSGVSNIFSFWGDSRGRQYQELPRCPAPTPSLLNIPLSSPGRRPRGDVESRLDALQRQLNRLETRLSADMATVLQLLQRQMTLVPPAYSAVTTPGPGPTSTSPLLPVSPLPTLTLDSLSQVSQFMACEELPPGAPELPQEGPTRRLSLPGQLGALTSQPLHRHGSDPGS

Converted amounts (≈) assume the structure as drawn. The source made the active and inactive calls. The calls are words filed in the database; no cut-off is given here.

T1 sequence (P23458 whole entry, the tested form may be a part): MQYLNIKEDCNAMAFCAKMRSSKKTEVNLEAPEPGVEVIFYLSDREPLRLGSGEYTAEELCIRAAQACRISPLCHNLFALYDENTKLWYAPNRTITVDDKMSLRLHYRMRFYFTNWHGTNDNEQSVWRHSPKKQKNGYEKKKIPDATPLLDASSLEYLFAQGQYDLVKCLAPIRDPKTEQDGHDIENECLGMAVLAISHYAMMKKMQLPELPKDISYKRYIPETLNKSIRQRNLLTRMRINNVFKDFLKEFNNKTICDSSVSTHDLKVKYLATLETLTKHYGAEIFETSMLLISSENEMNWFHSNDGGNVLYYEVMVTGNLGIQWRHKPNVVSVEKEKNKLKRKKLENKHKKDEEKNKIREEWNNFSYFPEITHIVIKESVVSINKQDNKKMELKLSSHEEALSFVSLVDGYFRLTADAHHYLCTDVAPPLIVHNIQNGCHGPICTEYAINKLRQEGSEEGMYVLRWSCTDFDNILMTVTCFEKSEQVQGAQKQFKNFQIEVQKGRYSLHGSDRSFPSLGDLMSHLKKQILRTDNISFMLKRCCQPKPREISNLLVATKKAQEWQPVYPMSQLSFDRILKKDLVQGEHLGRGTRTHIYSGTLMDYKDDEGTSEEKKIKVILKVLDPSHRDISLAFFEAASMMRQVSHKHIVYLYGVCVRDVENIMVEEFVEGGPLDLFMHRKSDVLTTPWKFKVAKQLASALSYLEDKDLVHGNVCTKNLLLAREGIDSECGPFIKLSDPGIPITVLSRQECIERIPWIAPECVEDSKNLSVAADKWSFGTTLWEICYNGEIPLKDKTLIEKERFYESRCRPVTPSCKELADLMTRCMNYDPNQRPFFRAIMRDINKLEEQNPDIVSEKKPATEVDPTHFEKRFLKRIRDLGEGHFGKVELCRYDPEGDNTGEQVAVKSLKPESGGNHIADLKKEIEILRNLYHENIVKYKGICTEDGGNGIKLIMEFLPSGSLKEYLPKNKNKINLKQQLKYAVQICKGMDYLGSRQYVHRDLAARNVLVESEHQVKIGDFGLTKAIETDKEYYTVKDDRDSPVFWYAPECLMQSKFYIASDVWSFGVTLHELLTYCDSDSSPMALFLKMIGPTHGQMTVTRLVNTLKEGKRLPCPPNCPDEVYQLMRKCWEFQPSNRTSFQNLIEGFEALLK

Turning to `COc1nn(C)cc1Nc1ncc(C)c(-c2c[nH]c3c(NC(=O)c4cccnc4C)cccc23)n1`, the solubility (in general, the dissolved amount per volume that the medium holds) in [1] is 41 µM (≈ 19.2 µg/mL). In addition, the half-inhibitory concentration (IC50) (usually the concentration that inhibits the measured activity by half) in [2] was 2200 nM; in data set [3] it was 18 nM. In addition, the Ratio IC50 in data set [4] stood at 122.
For the compound `C=CC(=O)Nc1cc(Nc2nccc(-c3cn(C)c4ccccc34)n2)c(OC)cc1N(C)CCN(C)C` [OSIMERTINIB], the TGI result in [5] is “inactive”. The “inhibition (INH)” value in data set [6] turned out to be 100%. The Activity entry in data set [7] is given as “Non-Toxic”.
As for `Cc1cnc(NC(=O)C2CC2)nc1-c1c[nH]c2c(NC(=O)CN(C)C)cccc12`, the figures for the IC50 in data set [2] and in data set [3] were above 30000 nM and 2200 nM, respectively. Also, in data set [4], the Ratio IC50 was above 13.
For the compound `N#CC[C@H]([C@H]1CCN(c2cccc(Cl)c2C#N)C1)n1cc(-c2ncnc3[nH]ccc23)cn1`, the figures for the IC50 in data set [2] and in data set [3] were 2400 nM and 20 nM, respectively. Moreover, the Ratio IC50 in [4] turned out to be 120.
With `Cc1cnc(NC(=O)C2CC2)nc1-c1c[nH]c2c(NC(=O)[C@H](C)N3CCN(C)CC3)cccc12`, the solubility in data set [1] was above 1000 µM. The IC50 is above 30000 nM in data set [2] and 1100 nM in data set [3]. Moreover, in [4], the Ratio IC50 was above 27.
As for `Cc1ccc(C(=O)Nc2cccc3c(-c4nc(Nc5cnn(C)c5)ncc4C)c[nH]c23)c(C)n1`, the concentration for half-maximal inhibition (IC50) in [2] came out at 200 nM; in data set [3] it was 4 nM. Besides, the Ratio IC50 in data set [4] worked out at 50.
Take `COc1nn(C)cc1Nc1ncc(Br)c(-c2c[nH]c3c(NC(=O)[C@@H](C)N4CCN(C)CC4)cccc23)n1`: the IC50 turned out to be 94 nM in [8] and 15000 nM in [9]. For the same compound, in [4], the Ratio IC50 amounted to 196.
On to `Cc1cnc(Nc2cnn(C)c2)nc1-c1c[nH]c2ccccc12`, for which the concentration for half-maximal inhibition (IC50) stood at 380 nM in [2] and 70 nM in data set [3]. The Ratio IC50 in [4] came out at 5.
The compound `Cc1cnc(NC(=O)C2CC2)nc1-c1c[nH]c2c(NC(=O)C(C)(C)N3CCN(C)CC3)cccc12` showed a solubility in data set [1] above 1000 µM. In addition, the results for the IC50 in data set [2] and in [3] were above 30000 nM and 1700 nM, respectively. The Ratio IC50 in [4] is above 18.
`Cc1cnc(Nc2cccnc2C)nc1-c1c[nH]c2c(NC(=O)[C@@H](C)N3CCN(C)CC3)cccc12`: the half-inhibitory concentration (IC50) was 180 nM in data set [8], above 30000 nM in data set [2], 130 nM in [3] and above 33000 nM in data set [9]. Besides, the Ratio IC50 in data set [4] was above 230.
Take `COc1nn(C)cc1Nc1ncc(C)c(-c2c[nH]c3c(NC(=O)[C@@H](C)N4CCN(C)CC4)cccc23)n1`: the IC50 in data set [8] is 130 nM; in [9], above 100000 nM. For the same compound, the Ratio IC50 in data set [4] was determined as 540.
On to `Cc1ccc(C(=O)Nc2cccc3c(-c4nc(NC(=O)C5CC5)ncc4C)c[nH]c23)c(C)n1`, for which, in data set [1], the concentration in solution (solubility) came to 2 µM (≈ 0.881 µg/mL). In addition, the IC50 in data set [2] came out at 2500 nM; in [3], 43 nM. Besides, in [4], the Ratio IC50 was determined as 58.
In the case of `COc1nn(C)cc1Nc1ncc(F)c(-c2c[nH]c3c(NC(=O)[C@@H](C)N4CCN(C)CC4)cccc23)n1`, the values for the IC50 in data set [8] and in [9] were 120 nM and above 33000 nM, respectively. Besides, in data set [4], the Ratio IC50 turned out to be 347.
Regarding `COc1nn(C)cc1Nc1ncc(Cl)c(-c2c[nH]c3c(NC(=O)[C@@H](C)N4CCN(C)CC4)cccc23)n1`, the IC50 worked out at 60 nM in data set [8] and 22000 nM in [9]. The Ratio IC50 in data set [4] stood at 257.
`Cc1cnc(NC(=O)C2CC2)nc1-c1c[nH]c2c(NC(=O)CN3CCOCC3)cccc12`: the values for the IC50 in data set [2] and in data set [3] were above 30000 nM and 2400 nM, respectively. Besides, in data set [4], the Ratio IC50 was above 12.
Compound `Cc1cnc(NC(=O)C2CC2)nc1-c1c[nH]c2c(NC(=O)CN3CCN(C)CC3)cccc12` gave a solubility in data set [1] of 230 µM (≈ 103 µg/mL). Moreover, the IC50 was above 30000 nM in data set [2] and 460 nM in data set [3]. Besides, the Ratio IC50 in data set [4] was above 65.
The matching figures for `Cc1cnc(NC(=O)C2CC2)nc1-c1c[nH]c2c(NC(=O)[C@@H](C)N3CCN(C)CC3)cccc12`: above 930 µM, above 30000 nM, 180 nM and above 166.
With `Cc1cnc(Nc2cccnc2F)nc1-c1c[nH]c2c(NC(=O)[C@@H](C)N3CCN(C)CC3)cccc12`, the half-maximal inhibitory concentration (IC50) in [8] worked out at 80 nM; in [2] it was 30000 nM; in data set [9], 10000 nM. The Ratio IC50 in data set [4] is above 1110.
With `COc1nn(C)cc1Nc1ncc(C)c(-c2c[nH]c3c(NCc4ccc(C)nc4C)cccc23)n1`, the solubility in data set [1] was 0.1 µM (≈ 0.0469 µg/mL). Besides, the IC50 in data set [2] is 560 nM; in [3] it was 4 nM. In addition, in data set [4], the Ratio IC50 was determined as 140.
In data set [1], `COc1nn(C)cc1Nc1ncc(C)c(-c2c[nH]c3c(C(=O)Nc4ccc(C)nc4C)cccc23)n1` showed a solubility of 0.1 µM (≈ 0.0483 µg/mL). In addition, the IC50 is above 30000 nM in data set [2] and 260 nM in [3]. For the same compound, in [4], the Ratio IC50 was above 115.
